# Experimental data taken from PMC10245921 (bioRxiv, 2023).
# Where “and” joins values, the source holds several entries; their conditions need not be identical. Identical values can stand only once. Where no end group is shown, it is not given here. The star is where a group is joined. FITC = O=C1OC2(c3ccc(O)cc3Oc3cc(O)ccc32)c2ccc(NC(=S)*)cc21
# B1: FITC-conjugated CD44 peptide (SRRRCGQKKKLVINSGNGAVEDYK-FITC) (peptide)
# peptide: SRRRCGQKKKLVINSGNGAVEDYK(FITC)
# How the values were obtained:
# [1] = molecular target: MSN FERM domain (Homo sapiens, UniProt P26038); experiment: Surface plasmon resonance; assay type: binding
# Procedure, shortened: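 MSN FERM domain is amine-coupled to a CM5 chip in acetate pH 4, to 4000 RU. Multi-cycle kinetics use test compound at 0.5–8 μM. KD comes from a 1:1 binding model fit.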
# [2] = molecular target: MSN (Homo sapiens, UniProt P26038); experiment: Thermal shift assay of MSN with compounds; assay type: binding; conditions: two experiments
# Procedure, shortened: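 Precipitate is removed by centrifugation, then the mix is incubated 30 min at RT. Sypro Orange is added at 20x and the sample ramped 25→95 °C at 1 °C/min. Tm comes from a Boltzmann fit; ΔTm versus DMSO is averaged over two experiments.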
# [3] = molecular target: MSN–CD44 interaction (Homo sapiens, UniProt P26038); experiment: MSN–CD44 TR-FRET assay; assay type: binding; conditions: for IC50: IC50, confirmatory TR-FRET dose response, Fig. 4D, primary hits; for increase in potency relative to compound 2: MSN–CD44 TR-FRET
# [4] = molecular target: GST-tagged MSN and Flag-tagged CD44 (Homo sapiens, UniProt P26038); experiment: GST-pull down assay in cell lysates; assay type: binding; conditions: full length proteins in cell lysates
# Procedure, shortened: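 HEK293 cells co-express full-length GST-MSN and Venus-Flag-CD44; Venus marks CD44 expression. Lysates are diluted in 10 mM HEPES pH 7.5, 150 mM NaCl, 0.25% Triton X-100 with protease and phosphatase inhibitors. They are dose-treated with test compound in DMSO, rotating 1 h at 4 °C, then captured on GST resin for 1.5 h at 4 °C and washed three times. SDS-PAGE and immunoblotting detect Flag (CD44) and GST (MSN). Two experiments.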
# [5] = molecular target: LgBiT-MSN(T588D) and SmBit-CD44 (Homo sapiens, UniProt P26038, T558D); experiment: NanoBiT split luciferase assay in live cells; assay type: cell-based
# Procedure, shortened: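 HEK293T cells (DMEM, 10% FBS, penicillin/streptomycin, 37 °C, 5% CO2) are seeded at 6000 cells/well. Next day they are transfected with CD44-SmBiT (C-terminal) and LgBiT-MSN(T558D) (N-terminal) plasmids, 20 ng and 5 ng, using Fugene HD; LgBiT-MSN(T558A) is the negative control. After 18 h, 2-fold dilutions of test compound (6.25–0.098 μM, DMSO) are added for 3 h. Nano-Glo Live Cell Reagent is added for 20 min at 37 °C, then luminescence is read. Two independent experiments.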
# [6] = Solubility by nephelometry; assay type: physicochemical
# [7] = molecular target: SYK-FCER1G (Homo sapiens, UniProt P43405); experiment: SYK TR-FRET counter screen; assay type: binding
# [8] = molecular target: B1; experiment: FRET or BRET
# [9] = molecular target: 6His-tagged FERM domain of human MSN (residues 1–345), wild type (human, UniProt P26038 1-345); experiment: FRET or BRET
# [10] = molecular target: FERM domain of human MSN (residues 1–345), wild type, 6His tag cleaved (human, UniProt P26038 1-345); experiment: FRET or BRET
# [11] = IC50, CD44–MSN interaction in live cells (approximate), NanoBiT, live cells
# Chain of GST-tagged MSN and Flag-tagged CD44 (P26038 whole entry): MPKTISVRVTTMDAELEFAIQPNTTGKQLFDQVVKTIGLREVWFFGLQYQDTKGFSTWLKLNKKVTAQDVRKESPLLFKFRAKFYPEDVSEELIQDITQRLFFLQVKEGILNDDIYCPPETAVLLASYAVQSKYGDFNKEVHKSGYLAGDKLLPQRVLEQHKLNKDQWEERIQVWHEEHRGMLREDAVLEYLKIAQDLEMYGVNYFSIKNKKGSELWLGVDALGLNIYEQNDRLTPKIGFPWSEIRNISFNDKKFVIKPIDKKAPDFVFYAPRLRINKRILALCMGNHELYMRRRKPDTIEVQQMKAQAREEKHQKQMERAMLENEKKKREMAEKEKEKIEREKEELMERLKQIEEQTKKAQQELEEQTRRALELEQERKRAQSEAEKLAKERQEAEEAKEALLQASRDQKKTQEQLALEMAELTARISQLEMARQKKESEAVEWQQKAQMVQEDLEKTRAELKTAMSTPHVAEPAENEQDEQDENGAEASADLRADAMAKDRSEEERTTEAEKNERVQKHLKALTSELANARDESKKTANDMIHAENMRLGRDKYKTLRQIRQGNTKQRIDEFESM
# Chain of MSN–CD44 interaction (P26038 1-345): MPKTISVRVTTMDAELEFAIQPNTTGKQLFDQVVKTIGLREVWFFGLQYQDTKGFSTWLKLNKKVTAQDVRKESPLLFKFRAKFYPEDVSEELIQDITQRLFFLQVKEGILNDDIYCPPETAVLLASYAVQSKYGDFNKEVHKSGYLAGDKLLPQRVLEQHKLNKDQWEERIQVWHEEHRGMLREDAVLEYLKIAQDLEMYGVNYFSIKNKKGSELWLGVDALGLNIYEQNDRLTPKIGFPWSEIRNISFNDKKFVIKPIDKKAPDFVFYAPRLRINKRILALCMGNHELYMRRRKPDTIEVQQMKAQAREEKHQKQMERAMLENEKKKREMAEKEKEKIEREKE
# Chain of MSN (P26038 1-345): as above
# Chain of LgBiT-MSN(T588D) and SmBit-CD44 (P26038 whole entry T558D): as the sequence (P26038 whole entry) above, with T558D counted along it
# Chain of MSN FERM domain (P26038 1-345): as the sequence (P26038 1-345) above
molecule,measurement,setting,value
"Nc1ccc(C(=O)Nc2ccc(-c3nc4ccc(NC(=O)c5ccc(N)cc5)cc4s3)cc2)cc1.O=C(O)C(F)(F)F.O=C(O)C(F)(F)F [Compound 1, 4-amino-N-(4-(6-(4-aminobenzamido)benzo[d]thiazol-2-yl)phenyl)benzamide bis(2,2,2-trifluoroacetate)]",Kd,[1],4200 nM
same,av. ΔTm of MSN compared to DMSO alone,[2]; at 20 μM,1–2 °C
same,IC50,[3],5000 to 20000 nM
same,activity in GST-pulldown assay,[4],active
same,IC50,[5]; [11],~600 nM
same,IC50,"[5]; IC50, NanoBiT bioluminescence assay, HEK293 cells, 2 independent experiments",570 nM and 690 nM
"COc1ccccc1C(=O)Nc1ccc(-c2nc3ccccc3[nH]2)cc1 [Compound 2, N-(4-(1H-benzo[d]imidazol-2-yl)phenyl)-2-methoxybenzamide]",solubility in aqueous/PBS buffer,[6],low solubility
same,Kd,[1],700 nM
same,av. ΔTm of MSN compared to DMSO alone,[2]; at 20 μM,1–2 °C
same,IC50,[3],5000 to 20000 nM
same,activity in GST-pulldown assay,[4],active
same,IC50,[5]; [11],~200 nM
"COc1ccc(C(=O)Nc2ccc(-c3nc4ccccc4[nH]3)cc2)c(OC)c1 [Compound 2a, N-(4-(1H-benzo[d]imidazol-2-yl)phenyl)-2,4-dimethoxybenzamide]",solubility in aqueous/PBS buffer,[6],improved solubility
same,av. ΔTm of MSN compared to DMSO alone,[2]; at 50 μM,1.3 °C
same,activity in the counter screen,[7],no activity
same,increase in potency relative to compound 2,[3],8 fold
same,activity in GST-pulldown assay,[4],able to inhibit
"O=C(Nc1ccc(-c2nc3ccccc3[nH]2)cc1)c1cccc(Cl)c1 [Compound 2b, N-(4-(1H-benzo[d]imidazol-2-yl)phenyl)-3-chlorobenzamide]",solubility in aqueous/PBS buffer,[6],improved solubility
same,av. ΔTm of MSN compared to DMSO alone,[2]; at 50 μM,1.2 °C
same,activity in the counter screen,[7],no activity
same,increase in potency relative to compound 2,[3],2 fold
same,activity in GST-pulldown assay,[4],able to inhibit
"FERM domain of human MSN (1–345) H288A, 6His tag cleaved (domain or fragment) MPKTISVRVTTMDAELEFAIQPNTTGKQLFDQVVKTIGLREVWFFGLQYQDTKGFSTWLKLNKKVTAQDVRKESPLLFKFRAKFYPEDVSEELIQDITQRLFFLQVKEGILNDDIYCPPETAVLLASYAVQSKYGDFNKEVHKSGYLAGDKLLPQRVLEQHKLNKDQWEERIQVWHEEHRGMLREDAVLEYLKIAQDLEMYGVNYFSIKNKKGSELWLGVDALGLNIYEQNDRLTPKIGFPWSEIRNISFNDKKFVIKPIDKKAPDFVFYAPRLRINKRILALCMGNAELYMRRRKPDTIEVQQMKAQAREEKHQKQMERAMLENEKKKREMAEKEKEKIEREKE",fold higher concentration than wild type needed to inhibit,[8],10 fold
"FERM domain of human MSN (1–345) L281R, 6His tag cleaved (domain or fragment) MPKTISVRVTTMDAELEFAIQPNTTGKQLFDQVVKTIGLREVWFFGLQYQDTKGFSTWLKLNKKVTAQDVRKESPLLFKFRAKFYPEDVSEELIQDITQRLFFLQVKEGILNDDIYCPPETAVLLASYAVQSKYGDFNKEVHKSGYLAGDKLLPQRVLEQHKLNKDQWEERIQVWHEEHRGMLREDAVLEYLKIAQDLEMYGVNYFSIKNKKGSELWLGVDALGLNIYEQNDRLTPKIGFPWSEIRNISFNDKKFVIKPIDKKAPDFVFYAPRLRINKRIRALCMGNHELYMRRRKPDTIEVQQMKAQAREEKHQKQMERAMLENEKKKREMAEKEKEKIEREKE",fold higher concentration than wild type needed to inhibit,[8],10 fold
B1,binding result,[9],binds
same,binding result,[10],binds
